# Screening data as filed in PubChem.
# APJ ag: agonists of human apelin receptor APJ, primary screen, CHO-K1 cells, PathHunter beta-arrestin, luminescence; activation, % at 20 µM; 330,000 tested, 0.11% active; 0% DMSO wells, 100% apelin;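 active means activation more than six SD over the plate average, tested at 20 µM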;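 further: 0% = DMSO alone and 100% = apelin-13 at 10 nM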
#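 assay system = CHO-K1 APJ beta-arrestin complementation cell line | input = cell density 1000 per well | dosing = compound 20 µM once, DMSO 1% | timing = compound 90 min 25 °C, reagent 1 h | measured by = luminescence from split beta-galactosidase complementation, Galacton Star/Emerald II substrate | read-out basis = APJ agonist activity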
# CCR6 antagonist: CCR6 receptor antagonists, primary screen, cell-based, CHO-K1, luminescence, beta-arrestin, uHTS. C-C chemokine receptor type 6 (Homo sapiens), P51684. CHO-K1 CCR6 PathHunter beta-arrestin, CCL20-stimulated. inhibition, % at 20 µM. 340,000 tested, 0.49% active. AID 493098, 2011;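 active means compounds whose inhibition of the agonist-driven luminescence signal at 20 µM reaches about 50%, limit read from the data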;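 further: cells stimulated with CCL20 at 14 nM final; plate controls were DMSO with CCL20 for no effect and DMSO without agonist for full effect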
# CXCR6 inh: CXCR6 receptor inhibitors, primary screen, cell-based, beta-arrestin, luminescence, CHO-K1 PathHunter, 1536-well | C-X-C chemokine receptor type 6 (Homo sapiens), O00574 | inhibition, % at 20 µM | 360,000 tested, 0.36% active | AID 602244, 2012; in the data active means inhibition above about 34%, passing the limit was not always enough;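 further: antagonist mode with CXCL16 agonist at 10 nM final; 0% = 10 nM CXCL16 with DMSO and 100% = unstimulated wells without agonist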
# Target sequence (O00574 whole entry, looked up): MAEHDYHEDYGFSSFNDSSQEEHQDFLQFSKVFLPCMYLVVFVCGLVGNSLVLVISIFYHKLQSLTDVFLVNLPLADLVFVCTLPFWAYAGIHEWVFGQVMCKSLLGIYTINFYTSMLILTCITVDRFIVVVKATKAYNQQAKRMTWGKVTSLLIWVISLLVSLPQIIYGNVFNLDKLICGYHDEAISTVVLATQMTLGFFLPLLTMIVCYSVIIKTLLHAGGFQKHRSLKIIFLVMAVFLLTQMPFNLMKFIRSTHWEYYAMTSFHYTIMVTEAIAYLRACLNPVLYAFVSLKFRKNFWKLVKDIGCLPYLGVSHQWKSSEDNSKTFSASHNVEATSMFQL
# B2AR ag: beta2AR agonists driving receptor internalization, primary screen, cell-based, FAP fluorogen, flow cytometry; Beta-2 adrenergic receptor (Homo sapiens), P07550; Am2.2-beta2AR cells; response, % (concentration not given with the values); 340,000 tested, 0.43% active; AID 504454, 2011;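 active means response above a set limit, near 3 SD of response in nonfluorescent compounds, cut at about 42% in these data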
# Target sequence (P07550 whole entry, looked up): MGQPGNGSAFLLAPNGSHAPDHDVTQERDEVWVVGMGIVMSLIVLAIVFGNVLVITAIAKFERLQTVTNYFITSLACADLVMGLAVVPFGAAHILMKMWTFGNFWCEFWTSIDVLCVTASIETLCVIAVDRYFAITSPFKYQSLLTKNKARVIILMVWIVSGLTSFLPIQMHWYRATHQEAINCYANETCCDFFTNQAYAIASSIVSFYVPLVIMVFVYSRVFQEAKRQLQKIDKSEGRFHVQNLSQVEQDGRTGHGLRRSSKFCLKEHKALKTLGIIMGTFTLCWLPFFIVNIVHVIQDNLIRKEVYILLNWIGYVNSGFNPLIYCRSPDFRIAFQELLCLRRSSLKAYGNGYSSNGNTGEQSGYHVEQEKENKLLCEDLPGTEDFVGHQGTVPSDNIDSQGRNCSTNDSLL
# APJ antagonist: antagonists of human apelin receptor APJ, primary screen, CHO-K1 cells, beta-arrestin complementation, luminescence | inhibition, % at 20 µM | 330,000 tested, 0.32% active | P35414 | AID 2521, 2010;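 active means inhibition above about 40% at 20 µM, limit read from the data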;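 further: cells challenged with 10 nM apelin-13 agonist together with compound; plate controls were apelin-13 plus DMSO wells for no effect and DMSO wells lacking apelin-13 for full effect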
# EBI2 block: EBI2 receptor antagonists, beta-arrestin recruitment, primary screen, cell-based, luminescence, 7a,25-OHC stimulation, uHTS; inhibition, % at 5 µM; G-protein coupled receptor 183 (Homo sapiens), P32249; 7a,25-OHC stimulated; 360,000 tested, 0.81% active; AID 651636, 2012; in the data active means inhibition above about 38%;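 further: enzyme fragment complementation signal reports receptor beta-arrestin coupling in cells; 0% = agonist plus DMSO wells and 100% = wells without agonist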
# EBI2 conf: EBI2 antagonist hit retest, beta-arrestin, confirmation, cell-based, single concentration, luminescence, 7a,25-OHC stimulation; shares compounds with EBI2 block; 7a,25-OHC antagonism; inhibition, % at 5 µM; 2,400 tested, 29% active; AID 651997, 2013;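 active means inhibition of at least 50%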
# EBI2 ag: EBI2 agonist activity of antagonist hits, confirmation, counter-screen for EBI2 antagonist project, cell-based, single concentration, agonist mode, luminescence; shares compounds with EBI2 block; EBI2-expressing cells, 60 min; 0% vehicle, 100% 7α,25-dihydroxycholesterol control; activation, % at 5 µM; 2,400 tested, under 10 active; AID 652000, 2013;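 active means activation of at least 50%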
# bGal cs: E. coli beta-galactosidase enzyme inhibition, confirmation, counter-screen for EBI2 antagonist project, biochemical, luminescence, single concentration; shares compounds with EBI2 block; purified beta-galactosidase, luminescent Galacton Star, 15 min; inhibition, % at 5 µM; 2,400 tested, 1% active; AID 652176, 2013;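 active means replicate-average signal at least 3 plate SD below neutral wells, shown as high inhibition, flagging enzyme-inhibiting false positives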;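 further: 0% = DMSO wells with enzyme and 100% = wells lacking enzyme; higher means stronger loss of beta-gal luminescence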
# * marks the source's active call; other numbers are inactive results; x = no result shown. Hits are enriched below; roughly 1.8% of the tested compounds scored in any of these assays.
SMILES,APJ ag,CCR6 antagonist,CXCR6 inh,B2AR ag,APJ antagonist,EBI2 block,EBI2 conf,EBI2 ag,bGal cs
COc1ccccc1CC(=O)N1CCN(c2ccccc2)CC1,-2.7,4.2,-1.2,-3.3,13.7,10.0,x,x,x
COc1ccc(-c2c(-c3ccsc3)oc3ccc(N4CCOCC4)cc23)cc1,2.3,10.1,1.2,3.0,-5.6,-3.5,x,x,x
O=C(CCl)N=c1sccn1Cc1ccccc1Cl,-2.9,13.1,1.2,25.4,-6.5,-9.7,x,x,x
CC1CC(C)CN(c2ncc3c(n2)CC(c2ccc(Cl)cc2)CC3=O)C1 (centres undefined),-1.5,22.6,14.8,6.0,22.1,57.0*,11.9,-1.1,-16.5
CC(C)(C)OC(=O)N1CCN(c2ccc(CNC(=O)c3ccc(Cl)cc3)cc2)CC1,-2.8,-1.5,-2.0,-2.1,-8.4,59.4*,15.4,2.0,4.2
COc1ccc(NC(=O)c2ccc(COCC(F)(F)C(F)F)cc2)cc1OC,-2.1,15.6,1.4,-4.7,-0.3,4.7,x,x,x
CC(=O)c1ccc(NC(=O)/C=C/c2ccc(C)cc2)cc1,1.8,1.1,0.7,11.4,-14.6,54.2*,29.8,1.9,3.2
O=C(c1cc2cc(Cl)ccc2[nH]1)N1CCN(c2ccc(F)cc2)CC1,0.5,-7.5,-1.8,7.1,-14.4,83.7*,75.0*,-1.0,-11.9
COc1ccc(C(=O)/C=C/c2ccc(C)cc2)c(OC(=O)c2ccc([N+](=O)[O-])cc2)c1,0.2,14.1,-6.3,1.0,13.2,81.6*,28.3,-0.6,-12.8
CCCCn1nnnc1C(c1cccc2ccccc12)N1CCN(C/C=C/c2ccccc2)CC1 (centres undefined),x,x,19.2,x,x,44.4*,30.2,0.1,3.7
C[C@@H](C(=O)Nc1ccc2ccccc2c1)[C@@H]1C[C@@]1(C)[C@@H](NC(=O)c1cnccn1)c1ccccc1,-6.1,17.3,6.9,-5.8,8.9,74.6*,42.2,-1.6,-13.4
CCOCC(=O)Nc1ccc([N+](=O)[O-])cc1OC,-3.3,9.4,0.8,5.0,-33.2,-3.4,x,x,x
COc1ccccc1NS(=O)(=O)c1ccc(Cl)c(NC(=O)c2sc3cc(Cl)ccc3c2Cl)c1,0.0,-1.8,-1.5,-6.6,-19.8,0.4,x,x,x
CN1CCN(c2ccccc2NC(=O)c2ccc(Br)o2)CC1,-2.6,0.4,-7.6,11.7,-2.1,5.5,x,x,x
CCc1ccc(C(=O)NNc2ccc(F)cc2)cc1,-7.9,16.1,14.2,-3.3,29.7,5.0,x,x,x
O=C(Nc1nnc([C@@H]2C[C@H](O)[C@@H](CO)O2)s1)c1cccc(C(F)(F)F)c1,x,x,-0.6,x,x,0.7,x,x,x
Cc1cc(S(=O)(=O)c2ccc([N+](=O)[O-])cn2)ccc1Br,19.3,-5.5,16.2,5.3,-34.9,13.4,x,x,x
Cc1cccc(N2CCN(C(=O)c3ccc4nc[nH]c4c3)CC2)c1C,-2.5,-3.6,-1.7,-5.3,11.7,-64.4,x,x,x
OC(CCN1CC2CCC(CC2)C1)(Cc1ccccc1)c1ccco1 (centres undefined),x,10.7,7.9,6.4,x,-16.3,x,x,x
CC(C)(C)c1ccc(C(=O)NCc2ccccc2)cc1,7.8,6.5,-11.5,-41.5,3.6,34.2,x,x,x
Cc1ccc(-c2cc3nc(-c4ccccc4)cc(NCCCO)n3n2)cc1,x,x,5.5,x,x,47.1*,35.5,-0.5,-10.5
Cc1ccc(CNC(=O)N2CCN(S(=O)(=O)c3ccccc3)CC2)cc1,-3.2,13.8,5.9,-3.1,-15.6,55.5*,48.8,2.5,-3.4
O=C(CCl)N(c1ccccc1)c1c[nH]c2ccccc12,1.2,-0.5,1.1,0.9,6.9,-20.4,x,x,x
Cc1ccc(N=Nc2c(C)[nH]n(C(N)=S)c2=O)cc1,-0.5,25.9,20.6,-3.7,6.0,16.4,x,x,x
CCCCN1C(=O)/C(=C2\SC(N3CCCCC3)=NC2=O)c2ccccc21,-4.3,22.1,24.5,-16.4,18.7,-12.8,x,x,x
SMILES,APJ ag,CCR6 antagonist,CXCR6 inh,B2AR ag,APJ antagonist,EBI2 block,EBI2 conf,EBI2 ag,bGal cs
Cc1ccc2oc(C(=O)N3CCC(N4CCSCC4)CC3)c(C)c2c1,-3.5,2.3,-5.6,-3.3,3.9,71.3*,46.2,1.8,4.3
CC(=O)c1ccc(S(=O)(=O)N2CCN(C(=O)CSc3ccc(C)c(C)c3)CC2)cc1,-0.3,2.7,-12.3,-5.0,-23.7,70.2*,30.9,-0.9,-9.9
Cc1ccc(C(C)C)c(OCCNC(=O)c2cncc(Br)c2)c1,-2.8,15.5,-7.9,6.9,-28.6,49.6*,27.2,-2.0,-4.0
Cc1cccc(C)c1NC(=O)CN1C(=O)NC(C)(C2CC2)C1=O (centres undefined),-1.2,7.8,4.2,-6.6,10.9,-4.4,x,x,x
COc1ccc(NC(=O)c2ccc(COCC(F)(F)C(F)F)cc2)cc1,-2.5,15.9,-5.5,9.9,-10.2,44.3*,21.1,0.1,-17.4
Cc1[nH]c(-c2ccc(F)cc2)cc1C(=O)N1CCN(c2ccccc2)CC1,3.4,1.3,-12.2,-12.7,19.2,86.0*,63.0*,-0.7,-20.5
CCOC(=O)c1c(NC(=O)COc2cccc3c2CCN(C)C3=O)sc2c1CCC2,-1.8,-0.9,-6.1,1.1,-13.3,50.7*,10.0,-1.6,-10.7
O=C(COc1ccc(Cl)cc1)c1ccc(O)cc1O,-4.4,13.2,-5.3,0.5,7.0,44.3*,4.6,0.6,1.6
Cc1cc(C)c(C)c(N=Nc2nc3ccccc3n2C)c1C,-6.2,27.6,20.9,15.3,27.0,17.5,x,x,x
COc1cccc(N2CCN(C(=O)c3cc(-c4ccc(F)cc4)[nH]c3C)CC2)c1,-1.2,-6.2,-4.3,-4.9,-2.0,88.6*,69.0*,-1.1,-13.6
CCNC(=O)C1(C)CCCN1Cc1ccccc1Cl (centres undefined),x,x,10.0,x,x,0.2,x,x,x
CCOc1ccc(CCNC(=O)c2nnc(CS(=O)(=O)c3ccccc3)o2)cc1OCC,-2.7,19.5,-4.1,10.0,9.7,-3.0,x,x,x
